Most compounds without a hit are left out; they make up all but 2.4% or so of the library.
S1P4 antagonist = antagonists of human S1P4 receptor; O95977; 220,000 compounds, 0.26% hits; AID 1510; S1P4-expressing cells, antagonist mode, reporter read-out; inhibition, % at 4.98 µM; in the data active means inhibition above about 29%;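 further: 0% = wells stimulated with agonist and 100% = vehicle wells without agonist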
Target sequence (O95977 whole entry, looked up): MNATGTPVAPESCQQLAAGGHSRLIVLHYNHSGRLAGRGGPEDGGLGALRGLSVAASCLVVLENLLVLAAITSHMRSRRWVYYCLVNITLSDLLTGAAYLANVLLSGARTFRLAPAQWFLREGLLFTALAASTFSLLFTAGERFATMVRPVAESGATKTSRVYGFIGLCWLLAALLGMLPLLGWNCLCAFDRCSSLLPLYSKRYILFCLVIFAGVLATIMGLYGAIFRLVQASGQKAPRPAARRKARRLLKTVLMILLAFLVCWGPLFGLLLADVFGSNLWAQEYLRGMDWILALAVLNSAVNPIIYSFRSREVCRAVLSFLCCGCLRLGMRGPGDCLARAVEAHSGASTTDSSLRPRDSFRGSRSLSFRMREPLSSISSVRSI
NPY-Y1 antag = NPY-Y1 (human) receptor antagonism | AID 1040 | 200,000 compounds, 1% hits | HEK293-CNG Y1 cells, membrane potential fluorescence; NPY at EC95, then isoproterenol | inhibition, % at 3.6 µM;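 active means inhibition above the campaign mean inhibition of all tested compounds plus 3 SD, cut at about 20% in these data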;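 further: 0% = DMSO wells given NPY plus isoproterenol and 100% = isoproterenol alone without NPY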
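Assay system: HEK293 Y1/CNG channel cell line; Doses: single compound dose of 3.6 µM, 0.4% DMSO; Timing: dye 3 h, compound 60 min room temperature, stimulation 45 min; Technique: Membrane-potential fluorescent dye readout; Measure: % inhibition of NPY effect.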
NPY2 pot ag = potentiates or activates human NPY-Y2 receptor; cells expressing NPY-Y2, potentiator/agonist read-out; 220,000 compounds, 0.45% hits; AID 1359; activation, % at 3.6 µM; P49146; in the data active means activation above about 27%;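 further: cells stimulated with NPY near EC25 plus isoproterenol at EC100; 0% = vehicle plus submaximal agonist and 100% = vehicle plus saturating agonist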
NPY-Y2 antag = antagonists of human neuropeptide Y receptor Y2; P49146; NPY-Y2 expressing cells, antagonist mode; inhibition, % at 2.7 µM; 140,000 compounds, 0.99% hits; AID 793; in the data active means inhibition above about 17%;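 further: 0% = vehicle with agonist challenge and 100% = reference antagonist with challenge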
NPY-Y1 PAM-ag = potentiates or activates human NPY-Y1 receptor. P25929. NPY-Y1 expressing cells, potentiator/agonist activation. activation, % at 3.6 µM. 220,000 compounds, 0.37% hits. AID 1304; in the data active means activation above about 33%, passing the limit was not always enough;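 further: cells stimulated with NPY at EC10 then isoproterenol at EC100; 0% = low agonist plus stimulus and 100% = saturating agonist plus stimulus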
S1P4 ag = human S1P4 receptor agonism; O95977; activation, % at 4.98 µM; 220,000 compounds, 0.35% hits; S1P4-expressing cell line, agonist reporter assay; AID 1509; in the data active means activation above about 11%;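 further: 0% = DMSO vehicle and 100% = reference agonist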
NPY-Y1 antag ct = human NPY-Y1 antagonism in NPY-Y2 counter-screen. shares compounds with NPY-Y2 antag. cell-based NPY-Y1 antagonism counterscreen. inhibition, % at 3.6 µM. 710 compounds, 19% hits. AID 1256; in the data active means inhibition above about 20%;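 further: cells challenged with NPY then isoproterenol with cAMP sensed through a CNG channel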
NPY-Y2 ant conf = confirmation of human neuropeptide Y receptor Y2 antagonists; inhibition, % at 2.8 µM; HEK293 NPY-Y2 CNG channel, membrane potential fluorescence; 710 compounds, 32% hits; shares compounds with NPY-Y2 antag;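 active means mean inhibition of triplicate wells above the hit cutoff set in the primary screen, cut at about 17% in these data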;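 further: 0% = DMSO with NPY challenge and 100% = BIIE0246 high control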
Starred values were filed as active, the others as inactive; . = no result given.

SMILES	S1P4 antagonist	NPY-Y1 antag	NPY2 pot ag	NPY-Y2 antag	NPY-Y1 PAM-ag	S1P4 ag	NPY-Y1 antag ct	NPY-Y2 ant conf
S=C(NCCc1ccccc1)N/N=C/c1cccc(Cl)c1Cl	-9	18	-10	26*	-66	1	31*	50*
CCOC(=O)C1CCN(C(=O)CCc2c(C)nc3cc(-c4ccccc4)nn3c2C)CC1	-9	5	18	2	8	0	.	.
COc1ccc2[nH]c(=O)c(CN(Cc3ccco3)Cc3nnnn3Cc3ccccc3)cc2c1	9	-4	0	4	-10	-1	.	.
COc1ccc(C(CCN)Cc2ccccc2)cc1 (configuration not stated)	12	7	2	.	-7	1	.	.
COCCNC(=O)COc1cccc2c1OC(C)(C)C2	-17	3	15	.	11	-1	.	.
CCOC(=O)c1c(-c2ccc(C)o2)csc1NC(=O)COC(=O)c1cccs1	-12	4	-4	20*	-26	0	5	2
COc1ccc(CNC(=O)CN(C2CCCCC2)S(C)(=O)=O)cc1	-21	8	-1	1	1	2	.	.
CCCC(O)(CCC)C(=O)NN(C(=O)OC)c1ccccc1	5	15	-19	20*	-14	1	8	11
CC(C)COc1ncnc2c1sc1nc3c(cc12)COC(C)(C)C3	7	.	-15	.	9	1	.	.
Cc1ccc(CSCCNC(=O)CSc2ccccc2)cc1	-16	10	-12	5	1	2	.	.
Cc1cc(C)cc(NC(=O)Nc2ccc(-n3ccc(C(F)(F)F)n3)cc2)c1	5	.	13	.	40	-1	.	.
Cc1cc(-c2onc(C)c2C(=O)Nc2ccc(C(F)(F)F)cc2)no1	-19	.	-15	.	1	1	.	.
Cc1cc(NC(=O)CCC(=O)N(Cc2ccccc2)C2(C(=O)NC3CCCCC3)CCCC2)no1	6	5	7	.	6	0	.	.
O=C(c1cc(F)ccc1F)C1CCCN(Cc2cccn2-c2ccccn2)C1 (configuration not stated)	-8	.	-33	.	-4	-1	.	.
O=C(Nc1cccc(C(F)(F)F)c1)c1cc(-c2ccc(F)cc2)on1	11	22*	-4	24*	-22	2	.	.
O=C(CCNC(=O)c1ccccc1Cl)Nc1cc(S(=O)(=O)N2CCOCC2)ccc1N1CCCC1	-9	.	-4	.	-2	1	.	.
CCOc1ccc(-c2nnc(SCc3nnc(-c4ccccc4)o3)n2-c2ccccc2F)cc1	20	26*	-13	19*	-23	0	.	.
COC(=O)COc1cccc(NS(=O)(=O)c2cccc([N+](=O)[O-])c2)c1	5	3	0	.	0	0	.	.
CCOC(=O)c1c(-c2ccc(C)o2)csc1NC(=O)CN1CCOCC1	-5	4	-9	6	5	1	.	.
Cc1ccc(-c2nnc(CSc3nnc(COc4ccccc4)n3-c3ccccc3)o2)cc1	-10	13	-8	15	-27	-5	.	.
CCSc1nc2ccc(OC)cc2cc1C#N	-15	7	-3	21*	-13	2	13	20*
Cc1ccc(Oc2nc(CN3CCOCC3)nc3sc4c(c23)CCC(C)C4)cc1 (configuration not stated)	-83	9	1	22*	-32	0	29*	30*
CCc1cccc(CC)c1NC(=O)NC1CCCCC1	-29	5	-2	4	13	4	.	.
COCCCNCCCCOc1ccc(C)cc1[N+](=O)[O-]	-15	4	-5	2	-17	0	.	.
COc1ccc(-c2noc(CSc3nc(-c4ccccc4)cc(=O)[nH]3)n2)cc1	10	6	-4	25*	6	-1	3	1
SMILES	S1P4 antagonist	NPY-Y1 antag	NPY2 pot ag	NPY-Y2 antag	NPY-Y1 PAM-ag	S1P4 ag	NPY-Y1 antag ct	NPY-Y2 ant conf
Clc1ccc(OCCn2c(-c3ccco3)nc3ccccc32)cc1	0	19	-25	31*	-44	0	32*	12
O=C(COc1ccc([N+](=O)[O-])cc1)N(Cc1ccccc1)Cc1ccccc1	-3	21*	-8	23*	-16	-1	.	.
COc1ccc2c(c1)-c1c(sn(-c3ccc(OC)c(OC)c3)c1=S)C(C)(C)N2	-13	-4	38*	-3	53*	2	.	.
COc1ccc(CC2(CO)CCN(Cc3cccc(OC)c3OC)CC2)cc1	14	7	-12	.	-10	-1	.	.
COc1ccc(CC(=O)N(C)C2CCCCC2)cc1S(=O)(=O)N1CCOCC1	-12	0	7	.	19	0	.	.
CN(C)S(=O)(=O)c1ccc(N)c([N+](=O)[O-])c1	-2	.	-7	.	-7	3	.	.
O=C(c1ccc(Cl)c(S(=O)(=O)N2CCOCC2)c1)N(c1ccccn1)C1CCCCC1	-20	5	-6	.	-5	0	.	.
Cc1ccc2nc3c(c(Nc4ccc5c(c4)OCCO5)c2c1)CCC3	-4	13	19	22*	-13	0	13	13
CC1CCCN(C(=O)Cc2cn(Cc3cccc(Cl)c3)c3ccccc23)C1 (configuration not stated)	-8	10	-22	17*	-5	1	5	5
CCOC(=O)N1CCN(CC(O)COC(CC)c2ccccc2)CC1 (configuration not stated)	3	-4	7	-2	2	1	.	.
CCN(CC)CC(O)COc1ccccc1C(=O)CCc1ccccc1 (configuration not stated)	-4	3	39*	8	51*	-2	.	.
Cc1nc(-c2ccccc2)sc1C(=O)CSc1ccc(F)cc1	8	19	-32	20*	-28	-1	21*	25*
COc1ccc(CCC(=O)Nc2ccc(Cl)c(S(=O)(=O)N3CCCC3)c2)cc1	4	.	30	.	6	0	.	.
C=CC(C)Sc1nc2c(c(=O)n(C)c(=O)n2C)n1Cc1ccccc1Cl (configuration not stated)	-18	5	14	18*	-5	2	-2	10
Cc1ccccc1C(=O)NNC(=O)CSc1nnc(C)n1-c1ccccc1	-15	-2	6	-1	7	4	.	.
CN(C)C(=O)C(CCN1CCC(O)(c2ccc(Cl)cc2)CC1)(c1ccccc1)c1ccccc1	-6	19	0	25*	-39	1	15	28*
c1ccc(Cc2nnc(-c3ccccc3)o2)cc1	-11	10	-12	135*	-32	5	9	19*
CN(C)c1ccc(/C=C2\SC(=O)N(CC(O)Cn3c4ccccc4c4ccccc43)C2=O)cc1 (configuration not stated)	-17	14	-7	21*	-24	-1	26*	9

Screening data (PubChem BioAssay)
